The source of these data is PubChem BioAssay.

Assay [1] is described as follows: inhibitors of TNFa-induced NFkB p65 translocation, primary screen, imaging, HUVEC, MLSMR starter and 10KST1 sets (AID 438;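 active = inhibition above 20% together with a positive visual image hit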;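 also: compound added about 3h40 before a 20 min TNFalpha stimulation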;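 as to inhibition: signal is the nuclear over cytoplasmic p65 intensity ratio per well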). The note with it: HUVEC TNFa-induced p65 nuclear translocation; cell count: measured here: nuclei count (cytotoxicity indicator), at 2.08 µM; inhibition: at 2 µM, stronger effect = higher value, 0% TNFa-plus-vehicle, 100% no-TNFa wells.
Assay [2] is described as follows: endothelial E-selectin expression blockers – imaging, HUVEC, immunofluorescence, MLSMR starter and 10KST1 sets, primary screen (AID 487;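 active = visually confirmed hit in the image check and inhibition above 20%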;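 as to inhibition: signal is fraction of cell area covered by stained E-selectin grains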;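 as to nuclei count: 100% = median nuclei count of all wells on the same plate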). Conditions: HUVEC TNFalpha-induced E-selectin immunofluorescence imaging, at 2 µM; inhibition: stronger effect = higher value; nuclei count: measured here: cell number, toxicity.
A short description of assay [3]: Primary imaging screen for DUSP6 inhibitors that restore phospho-Erk in transfected HeLa cells, chemical complementation (AID 609;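 active = compounds giving at least 50% inhibition in the cell-based MKP-3 phosphatase rescue imaging test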;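 as to inhibition: phospho-Erk level distribution per well compared with pooled transfected vehicle control wells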). Conditions: HeLa MKP-3 transfected, phospho-Erk imaging KS statistic, at 10 µM, cells stimulated with TPA for 15 min.
Assay [4] has as its target Dual specificity protein phosphatase 6 (Homo sapiens) (UniProt Q16828). The description is as above. The note with it: HeLa MKP-3 transfected, phospho-Erk imaging KS statistic; at 10 µM; stronger effect = higher value; cells stimulated with TPA for 15 min.
The target of assay [5] is Voltage-gated potassium channel subunit beta-2 (Rattus norvegicus) (UniProt P62483). Briefly: inhibitors of rat Kvbeta2 reductase activity – biochemical, NADPH fluorescence, primary screen (AID 622;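 active = fluorescence slope higher than the sample average by over 3 SD, cut at about -0.22 in these data, passing the limit was not always enough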;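 also: slope of raw intensity against log time taken from 70 to 1610 s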). The note with it: recombinant KvBeta, 4-cyanobenzaldehyde reduction, at 10 µM, stronger effect = higher value.
Sequence of Voltage-gated potassium channel subunit beta-2 (Rattus norvegicus) (P62483 whole entry, looked up): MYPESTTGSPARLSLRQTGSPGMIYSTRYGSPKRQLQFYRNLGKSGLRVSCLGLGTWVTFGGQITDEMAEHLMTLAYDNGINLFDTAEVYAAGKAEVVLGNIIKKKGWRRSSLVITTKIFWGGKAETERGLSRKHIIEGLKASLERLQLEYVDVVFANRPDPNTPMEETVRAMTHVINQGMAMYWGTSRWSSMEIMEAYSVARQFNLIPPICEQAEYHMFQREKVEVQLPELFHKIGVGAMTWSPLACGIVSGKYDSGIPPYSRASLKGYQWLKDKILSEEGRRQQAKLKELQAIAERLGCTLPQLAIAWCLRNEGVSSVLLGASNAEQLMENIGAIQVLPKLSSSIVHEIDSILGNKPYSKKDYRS
The target is the same in assay [6]. As to the kind of experiment: enhancers of rat Kvbeta2 NADPH turnover – biochemical, NADPH fluorescence, primary screen (AID 623;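 active = NADPH fluorescence slope more negative than the mean of all samples by about 3 SD, 99.7% confidence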;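 also: fluorescence intensity change per second fitted from 20 to 320 s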). Conditions: Recombinant KvBeta, NADPH fluorescence decrease slope, 10 min; at 10 µM; stronger effect = lower value.
The target of assay [7] is Alpha-2C adrenergic receptor (Homo sapiens) (UniProt P18825). As to the kind of experiment: compounds altering alpha2C-coupled GIRK flux – cell-based, HEK293 alpha2C/GIRK1/2, thallium flux, primary screen (AID 624;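 active = fluorescence slope after compound addition differing from the mean of all screened samples at 99.7% confidence, in either direction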;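 also: slope of fluorescence ratio to pre-addition baseline per second over 15 to 24 s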). The note with it: thallium flux BTC fluorescence, at 10 µM, actives lie on both sides.
Sequence of Alpha-2C adrenergic receptor (Homo sapiens) (P18825 whole entry, looked up): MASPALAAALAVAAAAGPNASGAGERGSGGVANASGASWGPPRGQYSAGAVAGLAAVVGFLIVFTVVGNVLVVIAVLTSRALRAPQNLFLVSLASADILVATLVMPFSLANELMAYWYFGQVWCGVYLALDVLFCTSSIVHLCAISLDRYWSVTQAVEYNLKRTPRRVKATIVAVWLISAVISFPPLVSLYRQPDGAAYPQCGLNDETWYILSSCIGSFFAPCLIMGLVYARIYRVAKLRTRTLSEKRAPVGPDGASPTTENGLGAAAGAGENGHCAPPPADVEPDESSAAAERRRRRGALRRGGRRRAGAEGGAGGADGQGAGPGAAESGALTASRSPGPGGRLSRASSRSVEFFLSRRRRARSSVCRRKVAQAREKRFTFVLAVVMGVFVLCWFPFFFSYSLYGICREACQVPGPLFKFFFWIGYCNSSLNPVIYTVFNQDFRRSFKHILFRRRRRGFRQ
A short description of assay [8]: inhibitors of larval lipid processing in zebrafish, primary screen, whole organism, PED6 fluorescence, gall bladder and intestine (AID 686).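 Also: larvae 5 to 7 days old with five fish per well; signal comes from phospholipase A2 cleavage of quenched PED6 carried via bile; overnight exposure to compound and PED6 before scoring.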 The note with it: Zebrafish larvae PED6 lipid processing, fluorescence scoring; screened at 20 µM (by protocol). In outline:
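Also added: quenched phospholipase substrate PED6, 100 nM final, ingested by larvae; System: zebrafish larvae, 5-7 d; Quantity: 5 larvae per well; Compound: 20 µM single dose; Schedule: overnight compound and PED6 incubation; Read-out: visual per-well fluorescence inhibition score; Measured by: By-eye fluorescence microscopy; Medium: E3.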

Assay [9] can be described thus: loss of swimming-algae plug formation – whole organism, Chlamydomonas reinhardtii, WT vs cilia-less mutant, absorbance, 96-well, primary screen (AID 463189;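 active = inhibition at or above 50% relative to wild type and mutant plate controls; inactive = inhibition below 50%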;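 also: 0% = wild type cc124 cells in DMSO and 100% = ciliumless bld1 mutant cells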). Conditions: Chlamydomonas reinhardtii gravitaxis, OD600 absorbance, 2 days; at 10 µM; stronger effect = higher value.
Setting [10] is: measured here: cell density z-score.
The mark [11] stands for this setting: measured here: nuclear c-Myc green intensity z-score.
[12] abbreviates: measured here: nuclear pErk red intensity z-score, stronger effect = higher value.

Active and inactive are the calls of the source.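 The calls were made as follows, unless noted: active = a full or partial loss of lipid-probe fluorescence in the fish gall bladder, intestine or both, judged by eye; inactive = no fluorescence loss, or compound toxic to the fish.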

Sequence of Dual specificity protein phosphatase 6 (Homo sapiens) (Q16828 whole entry, looked up): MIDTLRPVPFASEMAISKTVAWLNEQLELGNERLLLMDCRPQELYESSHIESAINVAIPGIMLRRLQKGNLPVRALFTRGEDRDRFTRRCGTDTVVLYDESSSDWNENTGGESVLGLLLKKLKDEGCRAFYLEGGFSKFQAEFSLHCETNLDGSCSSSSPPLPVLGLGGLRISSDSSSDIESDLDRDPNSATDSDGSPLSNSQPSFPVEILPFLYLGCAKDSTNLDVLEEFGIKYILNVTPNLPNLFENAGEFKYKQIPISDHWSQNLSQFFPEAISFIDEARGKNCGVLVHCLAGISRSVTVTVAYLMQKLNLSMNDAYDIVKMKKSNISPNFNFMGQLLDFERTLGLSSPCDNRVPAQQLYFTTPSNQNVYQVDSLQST

For the molecule `COC(=O)C1=C(N)Oc2cc(C)oc(=O)c2C1c1ccncc1` (centres undefined), the cell count in [1] was 346. Also, the inhibition was -2.7% (inactive) in [1], 29.3% (inactive) in assay [2], -2.59% (inactive) in assay [4] and 28.1% (inactive) in assay [9]. The same molecule returned a nuclei count in assay [2] of 149%. Also, the z-score in assay [3] (setting [10]) is -0.595; in [3] (setting [11]) it was -0.189; in assay [3] (setting [12]), 1.46. Further, the fluorescence slope in assay [5] is -0.404 (inactive). For the same molecule, the NADPH fluorescence slope in assay [6] was -0.000149 (inactive). The slope in [7] was 0.00558 (inactive). The outcome in assay [8] is “active; weak signal in gallbladder and intestine”.
As to `COc1cc(-c2nn3c(COc4ccccc4)nnc3s2)cc(OC)c1OC`, in assay [1], the cell count is 497. Also, the inhibition in assay [1] was -2.1% (inactive); in assay [2], -95% (inactive); in assay [4] it was -4.27% (inactive); in assay [9] it was -11% (inactive). In addition, the nuclei count in [2] is 105%. Moreover, the values for the z-score in assay [3] (setting [10]), in assay [3] (setting [11]) and in [3] (setting [12]) were -0.725, 2.38 and 0.000132, respectively. In addition, in assay [5], the fluorescence slope was -0.417 (inactive). Further, the NADPH fluorescence slope in assay [6] is -1.5e-06 (inactive). Also, in assay [7], the slope was 0.00817 (inactive). Further, the call in [8] was inactive.
As to `Cc1cc(=O)oc(C)c1C(=O)N1CCN(Cc2ccc3c(c2)OCO3)CC1`, the cell count in assay [1] stood at 387. Moreover, the inhibition in assay [1] is -8.4% (inactive); in assay [2] it was -58.3% (inactive); in [4], 9.42% (inactive); in [9], 21.2% (inactive). The molecule further registered a nuclei count in [2] of 158%. For the same molecule, the z-score in assay [3] (setting [10]) is -0.184; in [3] (setting [11]), -0.833; in assay [3] (setting [12]) it was -0.4. Also, in assay [5], the fluorescence slope is -0.451 (inactive). Further, the NADPH fluorescence slope in assay [6] was -0.000128 (inactive). For the same molecule, in assay [7], the slope is 0.00491 (inactive). Further, the result in assay [8] was inactive.
As to `O=C(NCc1ccco1)c1ccc(=O)oc1`, the cell count in assay [1] was 352. Further, the inhibition is -6% (inactive) in [1], -89.9% (inactive) in assay [2], 23.4% (inactive) in assay [4] and 2.62% (inactive) in [9]. The nuclei count in assay [2] stood at 167%. Moreover, the z-score is 0.958 in assay [3] (setting [10]), 0.118 in assay [3] (setting [11]) and -1.31 in assay [3] (setting [12]). For the same molecule, the fluorescence slope in [5] is -0.471 (inactive). Moreover, the NADPH fluorescence slope in assay [6] was -0.000178 (inactive). Besides, the slope in assay [7] was 0.00508 (inactive). Further, the call in assay [8] was inactive.
For the molecule `CC(C)Oc1ccc(Cc2c(O)nc(NCCCN(C)C)[nH]c2=O)cc1`, in [1], the cell count is 383. The inhibition is -15.2% (inactive) in [1], -285% (inactive) in assay [2], -2.07% (inactive) in assay [4] and 26.1% (inactive) in assay [9]. Besides, the nuclei count in assay [2] amounted to 152%. Also, the z-score in assay [3] (setting [10]) is -0.061; in assay [3] (setting [11]), -1.61; in assay [3] (setting [12]) it was -0.785. For the same molecule, the fluorescence slope in [5] was -0.396 (inactive). Further, the NADPH fluorescence slope in assay [6] is -1e-05 (inactive). Also, in assay [7], the slope is 0.00657 (inactive). Besides, the result in [8] was inactive.
Turning to `CC1(C)C/C(=C(/C#N)C(N)=O)CCO1`, the cell count in assay [1] was 575. Moreover, the inhibition was -11.9% (inactive) in assay [1], -42.1% (inactive) in assay [2], -8.95% (inactive) in assay [4] and -18.4% (inactive) in [9]. The nuclei count in assay [2] is 110%. Besides, the z-score in [3] (setting [10]) was 0.299; in [3] (setting [11]) it was 1.82; in assay [3] (setting [12]), -0.278. In addition, the fluorescence slope in assay [5] is -0.392 (inactive). Moreover, in assay [6], the NADPH fluorescence slope was 4.5e-06 (inactive). Besides, the slope in [7] is 0.00848 (inactive). The result in [8] was inactive.
In the case of `Cc1cc(C)nc(N(C#N)S(=O)(=O)c2ccccc2Cl)n1`, the cell count in assay [1] was 352. For the same molecule, the inhibition in assay [1] was -11.5% (inactive); in [2] it was -228% (inactive); in assay [4], -2.07% (inactive); in assay [9], -0.932% (inactive). The same molecule had a nuclei count in assay [2] of 115%. In addition, the z-score in assay [3] (setting [10]) is -0.515; in assay [3] (setting [11]), -1.54; in assay [3] (setting [12]), -0.959. Besides, the fluorescence slope in assay [5] was -0.406 (inactive). Also, the NADPH fluorescence slope in assay [6] is -3.7e-06 (inactive). The slope in [7] was 0.0071 (inactive). For the same molecule, the molecule was classed as inactive in assay [8].
Consider `Cc1c(OCc2ccccc2)c(=O)ccn1Cc1ccccc1`, for which the cell count in [1] came to 560. The inhibition in assay [1] was -7.9% (inactive); in assay [2], -27.8% (inactive); in assay [4], -2.91% (inactive); in [9] it was -5.81% (inactive). In [2], this molecule gave a nuclei count of 226%. The z-score was 0.907 in assay [3] (setting [10]), -0.745 in [3] (setting [11]) and -0.326 in assay [3] (setting [12]). Further, in [5], the fluorescence slope was -0.379 (inactive). Also, the NADPH fluorescence slope in [6] was -2.4e-05 (inactive). For the same molecule, the slope in [7] is 0.00471 (inactive). Further, the molecule was called inactive in [8].
`COc1cc(C2C(C(=O)c3ccc(C)o3)=C(O)C(=O)N2c2cc(C)on2)cc(OC)c1OC` (centres undefined): the cell count in [1] was determined as 531. Further, the inhibition in assay [1] is -0.1% (inactive); in assay [2], -101% (inactive); in assay [4], 19.3% (inactive); in assay [9], -18.1% (inactive). The molecule further yielded a nuclei count in [2] of 125%. For the same molecule, the z-score was 1.95 in assay [3] (setting [10]), 0.514 in [3] (setting [11]) and -0.298 in assay [3] (setting [12]). Moreover, the fluorescence slope in assay [5] was -0.507 (inactive). Further, the NADPH fluorescence slope in assay [6] is -9.6e-06 (inactive). In assay [7], the slope is 0.00526 (inactive). Moreover, the result in assay [8] was inactive.
`O=C(Nc1nc(NC(=O)c2ccco2)n(-c2ccccc2)n1)c1ccccc1`: the cell count in [1] amounted to 339. Besides, the inhibition in [1] was -8.5% (inactive); in assay [2], -1.3% (inactive); in assay [4], -7.01% (inactive); in assay [9] it was 1.31% (inactive). In assay [2], the nuclei count was determined as 157%. Further, the values for the z-score in assay [3] (setting [10]), in [3] (setting [11]) and in assay [3] (setting [12]) were 0.978, -0.403 and -0.743, respectively. Moreover, the fluorescence slope in assay [5] was -0.452 (inactive). Moreover, in [6], the NADPH fluorescence slope was -0.000125 (inactive). Further, the slope in assay [7] was 0.00175 (inactive). In [8], the outcome is “inactive; toxic”.
Consider `Cc1ccc(C(=O)C2=C(O)C(=O)N(c3ncccn3)C2c2cccc(Cl)c2)o1` (centres undefined), for which, in assay [1], the cell count is 472. Moreover, the inhibition in [1] is -8.1% (inactive); in [2], -43% (inactive); in assay [4], 0.671% (inactive); in [9], 1.33% (inactive). Also, the nuclei count in assay [2] is 177%. Also, the z-score in assay [3] (setting [10]) was 0.573; in assay [3] (setting [11]) it was 0.527; in assay [3] (setting [12]), -0.321. For the same molecule, the fluorescence slope in assay [5] is -0.287 (inactive). In addition, in [6], the NADPH fluorescence slope was -2.1e-05 (inactive). For the same molecule, the slope in [7] is 0.00586 (inactive). In addition, in [8], the molecule was classed as inactive.
As to `COc1cc(-c2nn3c(-c4ccccn4)nnc3s2)cc(OC)c1OC`, in assay [1], the cell count stood at 600. Also, the inhibition is -13.9% (inactive) in [1], -249% (inactive) in assay [2], -2.47% (inactive) in [4] and 13.6% (inactive) in assay [9]. This molecule returned a nuclei count in assay [2] of 171%. The results for the z-score in assay [3] (setting [10]), in assay [3] (setting [11]) and in [3] (setting [12]) were 1.12, -1.51 and 0.045, respectively. Also, the fluorescence slope in [5] was -0.449 (inactive). The NADPH fluorescence slope in assay [6] is -0.000128 (inactive). Besides, in [7], the slope was 0.00656 (inactive). The molecule was classed as inactive in assay [8].
As for `N#Cc1ccc(-c2cccnc2)nc1SCC(=O)Nc1sc2c(c1C#N)CCC2`, the cell count in assay [1] was found to be 539. Besides, the inhibition in [1] is -25.4% (inactive); in [2], -101% (inactive); in assay [4], -9.66% (inactive); in assay [9], -0.076% (inactive). In [2], this molecule had a nuclei count of 144%. Besides, the z-score was 0.414 in [3] (setting [10]), 0.682 in assay [3] (setting [11]) and 0.527 in [3] (setting [12]). The fluorescence slope in assay [5] was -0.501 (inactive). In addition, the NADPH fluorescence slope in [6] was -5.3e-05 (inactive). For the same molecule, in assay [7], the slope was 0.00453 (inactive). Besides, the molecule was called inactive in assay [8].
